What was measured:
Conditions in all cases: in vivo, 0.25 h; call rule not given here
[1] = species on record: Rattus norvegicus; assay: The Biodistribution of the antagonistic compound in male wistar rats, after 15 minutes of injection in the trachea expressed as (body weight-corrected) uptake value; assay type: organism-based
[2] = test system: Rattus norvegicus; assay: The Biodistribution of the antagonistic compound along with pretreated atropine (2.5 mg/kg) in male wistar rats after 15 minutes of injection in the pancreas expressed as (body weight-corrected) uptake value; assay type: organism-based
Method in brief: (§1)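 Same protocol, except the pretreatment was saline containing atropine (0.5 mg/0.5 mL; 2.5 mg/kg) given i.v. 1 min before tail-vein injection of the radioligand (1.85-2.78 MBq in 0.4 mL saline) into pentobarbital-anaesthetized (60 mg/kg) male Wistar rats (240 g). Tissues removed at 15 min and counted ex vivo. Uptake is body-weight-corrected DAR = (cpm/g tissue)/(cpm injected/g body weight).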

[3] = test system: Rattus norvegicus; assay: The Biodistribution of the antagonistic compound along with pretreated atropine (2.5 mg/kg) in male wistar rats after 15 minutes of injection in the plasma expressed as (body weight-corrected) uptake value; assay type: organism-based; method in brief: as §1
[4] = test system: Rattus norvegicus; assay: The Biodistribution of the antagonistic compound along with pretreated atropine (2.5 mg/kg) in male wistar rats after 15 minutes of injection in the red blood cells; Below limit of detection expressed as (body weight-corrected) uptake value; assay type: organism-based; method in brief: as §1
[5] = test system: Rattus norvegicus; assay: The Biodistribution of the antagonistic compound along with pretreated atropine (2.5 mg/kg) in male wistar rats after 15 minutes of injection in the spleen; assay type: organism-based; method in brief: as §1
[6] = test system: Rattus norvegicus; assay: The Biodistribution of the antagonistic compound along with pretreated atropine (2.5 mg/kg) in male wistar rats after 15 minutes of injection in the submandibular gland expressed as (body weight-corrected) uptake value; assay type: organism-based; method in brief: as §1
[7] = test system: Rattus norvegicus; assay: The Biodistribution of the antagonistic compound along with pretreated atropine (2.5 mg/kg) in male wistar rats after 15 minutes of injection in the testes expressed as (body weight-corrected) uptake value; assay type: organism-based, Testis; method in brief: as §1
[8] = test system: Rattus norvegicus; assay: The Biodistribution of the antagonistic compound along with pretreated atropine (2.5 mg/kg) in male wistar rats after 15 minutes of injection in the trachea expressed as (body weight-corrected) uptake value; assay type: organism-based; method in brief: as §1
[9] = species on record: Rattus norvegicus; assay: The Biodistribution of the antagonistic compound in male wistar rats, after 15 minutes of injection in the cerebellum expressed as (body weight-corrected) uptake value; Below limit of detection; assay type: organism-based
[10] = species on record: Rattus norvegicus; assay: The Biodistribution of the antagonistic compound in male wistar rats, after 15 minutes of injection in the cortex expressed as (body weight-corrected) uptake value; Below limit of detection; assay type: organism-based
[11] = species on record: Rattus norvegicus; assay: The Biodistribution of the antagonistic compound in male wistar rats, after 15 minutes of injection in the fat expressed as (body weight-corrected) uptake value; assay type: organism-based, Adipose tissue
[12] = species on record: Rattus norvegicus; assay: The Biodistribution of the antagonistic compound in male wistar rats, after 15 minutes of injection in the heart; assay type: organism-based
[13] = species on record: Rattus norvegicus; assay: The Biodistribution of the antagonistic compound in male wistar rats, after 15 minutes of injection in the intestine expressed as (body weight-corrected) uptake value; assay type: organism-based
[14] = species on record: Rattus norvegicus; assay: The Biodistribution of the antagonistic compound in male wistar rats, after 15 minutes of injection in the kidney expressed as (body weight-corrected) uptake value; assay type: organism-based
[15] = species on record: Rattus norvegicus; assay: The Biodistribution of the antagonistic compound in male wistar rats, after 15 minutes of injection in the lung expressed as (body weight-corrected) uptake value; assay type: organism-based
[16] = species on record: Rattus norvegicus; assay: The Biodistribution of the antagonistic compound in male wistar rats, after 15 minutes of injection in the muscle expressed as (body weight-corrected) uptake value; assay type: organism-based, Muscle tissue
[17] = species on record: Rattus norvegicus; assay: The Biodistribution of the antagonistic compound in male wistar rats, after 15 minutes of injection in the pancreas expressed as (body weight-corrected) uptake value; assay type: organism-based
[18] = species on record: Rattus norvegicus; assay: The Biodistribution of the antagonistic compound in male wistar rats, after 15 minutes of injection in the plasma expressed as (body weight-corrected) uptake value; assay type: organism-based
[19] = test system: Rattus norvegicus; assay: The Biodistribution of the antagonistic compound along with pretreated atropine (2.5 mg/kg) in male wistar rats after 15 minutes of injection in the bladder; assay type: organism-based, Urinary bladder/Urine; method in brief: as §1
[20] = test system: Rattus norvegicus; assay: The Biodistribution of the antagonistic compound along with pretreated atropine (2.5 mg/kg) in male wistar rats after 15 minutes of injection in the cerebellum; Below limit of detection; assay type: organism-based; method in brief: as §1
[21] = test system: Rattus norvegicus; assay: The Biodistribution of the antagonistic compound along with pretreated atropine (2.5 mg/kg) in male wistar rats after 15 minutes of injection in the cortex expressed as (body weight-corrected) uptake value; Below limit of detection; assay type: organism-based; method in brief: as §1
[22] = test system: Rattus norvegicus; assay: The Biodistribution of the antagonistic compound along with pretreated atropine (2.5 mg/kg) in male wistar rats after 15 minutes of injection in the fat expressed as (body weight-corrected) uptake value; assay type: organism-based, Adipose tissue; method in brief: as §1
[23] = test system: Rattus norvegicus; assay: The Biodistribution of the antagonistic compound along with pretreated atropine (2.5 mg/kg) in male wistar rats after 15 minutes of injection in the heart expressed as (body weight-corrected) uptake value; assay type: organism-based; method in brief: as §1
[24] = species on record: Rattus norvegicus; assay: Biodistribution of compound in male wistar rats, after 15 minutes of injection in the bladder expressed as (body weight-corrected) uptake value; assay type: ADME, organism-based, Urinary bladder/Urine
[25] = species on record: Rattus norvegicus; assay: The Biodistribution of the antagonistic compound in male wistar rats, after 15 minutes of injection in the red blood cells expressed as (body weight-corrected) uptake value; Below limit of detection; assay type: organism-based
[26] = species on record: Rattus norvegicus; assay: The Biodistribution of the antagonistic compound in male wistar rats, after 15 minutes of injection in the stomach expressed as (body weight-corrected) uptake value; assay type: organism-based
[27] = species on record: Rattus norvegicus; assay: The Biodistribution of the antagonistic compound in male wistar rats, after 15 minutes of injection in the submandibular gland expressed as (body weight-corrected) uptake value; assay type: organism-based
[28] = species on record: Rattus norvegicus; assay: The Biodistribution of the antagonistic compound in male wistar rats, after 15 minutes of injection in the testes expressed as (body weight-corrected) uptake value; assay type: organism-based, Testis
[29] = test system: Rattus norvegicus; assay: The Biodistribution of the antagonistic compound along with pretreated atropine (2.5 mg/kg) in male wistar rats after 15 minutes of injection in the intestine expressed as (body weight-corrected) uptake value; assay type: organism-based; method in brief: as §1
[30] = test system: Rattus norvegicus; assay: The Biodistribution of the antagonistic compound along with pretreated atropine (2.5 mg/kg) in male wistar rats after 15 minutes of injection in the kidney expressed as (body weight-corrected) uptake value; assay type: organism-based; method in brief: as §1
[31] = test system: Rattus norvegicus; assay: The Biodistribution of the antagonistic compound along with pretreated atropine (2.5 mg/kg) in male wistar rats after 15 minutes of injection in the liver expressed as (body weight-corrected) uptake value; assay type: organism-based; method in brief: as §1
[32] = test system: Rattus norvegicus; assay: The Biodistribution of the antagonistic compound along with pretreated atropine (2.5 mg/kg) in male wistar rats after 15 minutes of injection in the lung expressed as (body weight-corrected) uptake value; assay type: organism-based; method in brief: as §1
[33] = test system: Rattus norvegicus; assay: The Biodistribution of the antagonistic compound along with pretreated atropine (2.5 mg/kg) in male wistar rats after 15 minutes of injection in the muscle expressed as (body weight-corrected) uptake value; assay type: organism-based, Muscle tissue; method in brief: as §1
[34] = species on record: Rattus norvegicus; assay: The Biodistribution of the antagonistic compound in male wistar rats, after 15 minutes of injection in the liver expressed as (body weight-corrected) uptake value; assay type: organism-based
[35] = species on record: Rattus norvegicus; assay: The Biodistribution of the antagonistic compound in male wistar rats, after 15 minutes of injection in the spleen expressed as (body weight-corrected) uptake value; assay type: organism-based
[36] = test system: Rattus norvegicus; assay: The Biodistribution of the antagonistic compound along with pretreated atropine (2.5 mg/kg) in male wistar rats after 15 minutes of injection in the stomach expressed as (body weight-corrected) uptake value; assay type: organism-based; method in brief: as §1

C[N+]1(C)CCC(OC(=O)C(O)(c2ccccc2)C2CCCCC2)CC1.[I-] (racemic)
Uptake value [1]: 0.54 | Uptake value [2]: 0.34 | Uptake value [3]: 0.13 | Uptake value [4]: Not Active | Uptake value [5]: 0.18 | Uptake value [6]: 0.2 | Uptake value [7]: 0.11 | Uptake value [8]: 0.24 | Uptake value [9]: Not Active | Uptake value [10]: Not Active | Uptake value [11]: 0.5 | Uptake value [12]: 8.45 | Uptake value [13]: 3.39 | Uptake value [14]: 2.48 | Uptake value [15]: 0.67 | Uptake value [16]: 0.08 | Uptake value [17]: 1.97 | Uptake value [18]: 0.14 | Uptake value [19]: 9.72 | Uptake value [20]: Not Active | Uptake value [21]: Not Active | Uptake value [22]: 0.23 | Uptake value [23]: 0.16 | Uptake value [24]: 4.71 | Uptake value [25]: Not Active | Uptake value [26]: 1.62 | Uptake value [27]: 1.68 | Uptake value [28]: 0.07 | Uptake value [29]: 1.1 | Uptake value [30]: 1.49 | Uptake value [31]: 8.1 | Uptake value [32]: 0.14 | Uptake value [33]: 0.07 | Uptake value [34]: 6.27 | Uptake value [35]: 0.97 | Uptake value [36]: 0.45

From ChEMBL document CHEMBL1130012 (J Med Chem, 1997)
